Reference: PMC9112330 (ACS Infectious Diseases, 2022)

Assay: In vivo fluorescence bioimaging / biodistribution
Set-up: species or system mouse
Conditions: n = 2
Outline: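 AF680 was attached through a cysteine inserted between the PNA and the dendron, by maleimide coupling. Two NMRI-nu mice received 200 μL of 10 μM labelled conjugate. Under 2% isoflurane, epifluorescence was imaged at 675/720 nm from pre-injection to 48 h, followed by an ex vivo organ scan. Body and kidney ROI signals were expressed as % of initial signal (Y0, from linear regression of the first three points), and half-life came from one-phase decay fit.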

H-(Gbu)8-(DAB)4-(DAB)2-DAB-Cys(AF680)-CTCATACTCT-NH2 [AF680-PNA4897]
organ accumulation of remaining fluorescence (ex vivo scan of excised organs 48 h post i.v. administration): accumulated predominantly in the kidney and in the liver | time to distribution in the whole body (i.v. tail vein, 200 μL of 10 μM, nude mice, near-IR fluorescence imaging): < 5 min
